Laboratory results reported in ChEMBL document CHEMBL4229333, “Effects of rigidity on the selectivity of protein kinase inhibitors” (Eur J Med Chem, 2018).
pIC50: −log10 of the molar value.

Assays:
[1] = molecular target: Serine/threonine-protein kinase B-raf (Homo sapiens, UniProt P15056, V600E); experiment: Inhibition of full length FLAG-tagged BRAF V600E mutant (unknown origin) expressed in HEK293 cells assessed as decrease in MEK phosphorylation by immunoblotting assay; format: cell-based
[2] = Apparent permeability from basolateral to apical side in human Caco2 cells in absence of P-gp inhibitor by LC-MS/MS analysis; format: ADME, cell-based; settings: Caco-2
Method in brief: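 Caco-2 monolayer permeability, measured apical-to-basolateral and basolateral-to-apical. Compound concentrations were quantified by LC-MS/MS, and apparent permeability coefficients (Papp, cm/s) were calculated from them.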

[3] = molecular target: Mitogen-activated protein kinase 9 (Homo sapiens) (UniProt P45984); experiment: Inhibition of JNK2 (unknown origin) at 1 uM by mobility shift microfluidics platform based assay relative to control
[4] = molecular target: Aurora kinase B (Homo sapiens) (UniProt Q96GD4); experiment: Inhibition of AURORA-B (unknown origin) at 1 uM by mobility shift microfluidics platform based assay relative to control
[5] = molecular target: Serine/threonine-protein kinase PAK 5 (Homo sapiens) (UniProt Q9P286); experiment: Inhibition of PAK5 (unknown origin) at 1 uM by mobility shift microfluidics platform based assay relative to control
[6] = molecular target: Tyrosine-protein kinase Tec (Homo sapiens) (UniProt P42680); experiment: Inhibition of TEC (unknown origin) at 1 uM by mobility shift microfluidics platform based assay relative to control
[7] = molecular target: Dual specificity mitogen-activated protein kinase kinase 2 (Homo sapiens) (UniProt P36507); experiment: Inhibition of MEK2 (unknown origin) at 1 uM by mobility shift microfluidics platform based assay relative to control
Chain of Dual specificity mitogen-activated protein kinase kinase 2 (Homo sapiens) (P36507 whole entry): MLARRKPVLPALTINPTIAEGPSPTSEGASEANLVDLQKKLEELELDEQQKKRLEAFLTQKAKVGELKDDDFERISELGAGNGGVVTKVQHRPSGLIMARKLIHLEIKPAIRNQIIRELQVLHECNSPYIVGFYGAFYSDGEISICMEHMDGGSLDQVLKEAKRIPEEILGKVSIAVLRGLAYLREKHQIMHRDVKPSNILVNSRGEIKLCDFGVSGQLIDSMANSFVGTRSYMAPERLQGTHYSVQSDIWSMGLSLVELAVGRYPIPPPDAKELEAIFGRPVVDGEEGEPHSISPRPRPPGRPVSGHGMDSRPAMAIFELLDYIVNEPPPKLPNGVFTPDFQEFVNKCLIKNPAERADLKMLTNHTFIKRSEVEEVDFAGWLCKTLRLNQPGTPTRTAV

[8] = molecular target: Muscle, skeletal receptor tyrosine-protein kinase (Homo sapiens) (UniProt O15146); experiment: Inhibition of MUSK (unknown origin) at 1 uM by mobility shift microfluidics platform based assay relative to control
Chain of Muscle, skeletal receptor tyrosine-protein kinase (Homo sapiens) (O15146 whole entry): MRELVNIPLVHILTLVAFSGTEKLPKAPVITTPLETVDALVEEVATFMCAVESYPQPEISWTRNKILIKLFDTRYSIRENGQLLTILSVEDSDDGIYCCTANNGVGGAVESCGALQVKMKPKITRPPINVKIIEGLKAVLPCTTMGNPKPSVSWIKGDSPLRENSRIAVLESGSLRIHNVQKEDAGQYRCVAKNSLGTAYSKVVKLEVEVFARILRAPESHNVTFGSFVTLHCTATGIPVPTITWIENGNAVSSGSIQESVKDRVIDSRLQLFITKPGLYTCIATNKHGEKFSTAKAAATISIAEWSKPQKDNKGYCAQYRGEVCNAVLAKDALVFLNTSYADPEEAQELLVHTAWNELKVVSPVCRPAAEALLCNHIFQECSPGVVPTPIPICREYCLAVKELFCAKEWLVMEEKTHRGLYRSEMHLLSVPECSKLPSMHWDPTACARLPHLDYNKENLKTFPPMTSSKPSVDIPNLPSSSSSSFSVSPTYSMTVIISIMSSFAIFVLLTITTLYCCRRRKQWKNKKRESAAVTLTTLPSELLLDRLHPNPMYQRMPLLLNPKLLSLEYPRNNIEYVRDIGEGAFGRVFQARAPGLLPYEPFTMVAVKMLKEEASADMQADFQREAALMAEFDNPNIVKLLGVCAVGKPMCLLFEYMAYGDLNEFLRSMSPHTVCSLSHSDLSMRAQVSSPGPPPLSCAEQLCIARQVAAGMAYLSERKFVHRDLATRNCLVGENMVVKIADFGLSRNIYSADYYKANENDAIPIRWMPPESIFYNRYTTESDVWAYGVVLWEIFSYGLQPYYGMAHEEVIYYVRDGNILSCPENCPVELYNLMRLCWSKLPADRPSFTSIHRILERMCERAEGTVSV

[9] = molecular target: RAC-alpha serine/threonine-protein kinase (Homo sapiens) (UniProt P31749); experiment: Inhibition of AKT1 (unknown origin) at 1 uM by mobility shift microfluidics platform based assay relative to control
[10] = molecular target: Serine/threonine-protein kinase 4 (Homo sapiens) (UniProt Q13043); experiment: Inhibition of MST1 (unknown origin) at 1 uM by mobility shift microfluidics platform based assay relative to control
[11] = molecular target: Fibroblast growth factor receptor 4 (Homo sapiens) (UniProt P22455); experiment: Inhibition of FGFR4 (unknown origin) at 1 uM by mobility shift microfluidics platform based assay relative to control
[12] = molecular target: Tyrosine-protein kinase receptor TYRO3 (Homo sapiens) (UniProt Q06418); experiment: Inhibition of TYRO3 (unknown origin) at 1 uM by mobility shift microfluidics platform based assay relative to control
[13] = molecular target: Tyrosine-protein kinase receptor UFO (Homo sapiens) (UniProt P30530); experiment: Inhibition of AXL (unknown origin) at 1 uM by mobility shift microfluidics platform based assay relative to control
[14] = molecular target: Serine/threonine-protein kinase 26 (Homo sapiens) (UniProt Q9P289); experiment: Inhibition of MST4 (unknown origin) at 1 uM by mobility shift microfluidics platform based assay relative to control
Chain of Serine/threonine-protein kinase 26 (Homo sapiens) (Q9P289 2-416 limits assumed): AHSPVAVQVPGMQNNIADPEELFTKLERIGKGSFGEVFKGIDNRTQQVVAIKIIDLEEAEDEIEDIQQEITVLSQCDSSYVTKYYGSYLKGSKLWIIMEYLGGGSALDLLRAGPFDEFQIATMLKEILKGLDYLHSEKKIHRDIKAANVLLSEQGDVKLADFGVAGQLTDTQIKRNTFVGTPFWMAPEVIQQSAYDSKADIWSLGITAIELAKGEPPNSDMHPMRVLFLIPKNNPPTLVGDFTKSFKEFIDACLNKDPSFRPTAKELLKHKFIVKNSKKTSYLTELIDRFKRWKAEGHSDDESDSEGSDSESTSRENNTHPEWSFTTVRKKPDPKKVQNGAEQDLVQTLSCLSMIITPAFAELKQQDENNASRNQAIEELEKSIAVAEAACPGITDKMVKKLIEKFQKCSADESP

[15] = molecular target: Tyrosine-protein kinase ITK/TSK (Homo sapiens) (UniProt Q08881); experiment: Inhibition of ITK (unknown origin) at 1 uM by mobility shift microfluidics platform based assay relative to control
Chain of Tyrosine-protein kinase ITK/TSK (Homo sapiens) (Q08881 whole entry): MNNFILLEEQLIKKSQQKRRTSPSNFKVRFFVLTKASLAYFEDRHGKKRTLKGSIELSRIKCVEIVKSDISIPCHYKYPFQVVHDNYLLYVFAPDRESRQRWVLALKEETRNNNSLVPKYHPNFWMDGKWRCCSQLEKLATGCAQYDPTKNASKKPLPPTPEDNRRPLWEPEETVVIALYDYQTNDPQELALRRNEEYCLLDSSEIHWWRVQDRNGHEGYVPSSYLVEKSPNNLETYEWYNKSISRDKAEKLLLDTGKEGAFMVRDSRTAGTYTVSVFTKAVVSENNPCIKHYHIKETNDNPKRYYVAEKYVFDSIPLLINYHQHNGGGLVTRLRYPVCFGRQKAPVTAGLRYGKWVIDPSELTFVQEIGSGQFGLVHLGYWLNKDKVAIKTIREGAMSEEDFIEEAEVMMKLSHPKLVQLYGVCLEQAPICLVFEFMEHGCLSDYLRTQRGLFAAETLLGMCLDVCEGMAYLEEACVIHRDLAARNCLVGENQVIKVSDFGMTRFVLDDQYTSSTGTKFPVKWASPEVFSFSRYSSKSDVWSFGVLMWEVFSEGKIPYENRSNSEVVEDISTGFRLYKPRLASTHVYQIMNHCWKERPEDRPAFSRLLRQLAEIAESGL

[16] = molecular target: AMP-activated protein kinase (AMPK) alpha-1/beta-1/gamma-1 (Homo sapiens) (UniProt P54619+Q9Y478+Q13131); experiment: Inhibition of AMP-A1B1G1 (unknown origin) at 1 uM by mobility shift microfluidics platform based assay relative to control; format: protein-complex assay
[17] = molecular target: Proto-oncogene tyrosine-protein kinase receptor Ret (Homo sapiens) (UniProt P07949); experiment: Inhibition of RET (unknown origin) at 1 uM by mobility shift microfluidics platform based assay relative to control
Chain of Proto-oncogene tyrosine-protein kinase receptor Ret (Homo sapiens) (P07949 whole entry): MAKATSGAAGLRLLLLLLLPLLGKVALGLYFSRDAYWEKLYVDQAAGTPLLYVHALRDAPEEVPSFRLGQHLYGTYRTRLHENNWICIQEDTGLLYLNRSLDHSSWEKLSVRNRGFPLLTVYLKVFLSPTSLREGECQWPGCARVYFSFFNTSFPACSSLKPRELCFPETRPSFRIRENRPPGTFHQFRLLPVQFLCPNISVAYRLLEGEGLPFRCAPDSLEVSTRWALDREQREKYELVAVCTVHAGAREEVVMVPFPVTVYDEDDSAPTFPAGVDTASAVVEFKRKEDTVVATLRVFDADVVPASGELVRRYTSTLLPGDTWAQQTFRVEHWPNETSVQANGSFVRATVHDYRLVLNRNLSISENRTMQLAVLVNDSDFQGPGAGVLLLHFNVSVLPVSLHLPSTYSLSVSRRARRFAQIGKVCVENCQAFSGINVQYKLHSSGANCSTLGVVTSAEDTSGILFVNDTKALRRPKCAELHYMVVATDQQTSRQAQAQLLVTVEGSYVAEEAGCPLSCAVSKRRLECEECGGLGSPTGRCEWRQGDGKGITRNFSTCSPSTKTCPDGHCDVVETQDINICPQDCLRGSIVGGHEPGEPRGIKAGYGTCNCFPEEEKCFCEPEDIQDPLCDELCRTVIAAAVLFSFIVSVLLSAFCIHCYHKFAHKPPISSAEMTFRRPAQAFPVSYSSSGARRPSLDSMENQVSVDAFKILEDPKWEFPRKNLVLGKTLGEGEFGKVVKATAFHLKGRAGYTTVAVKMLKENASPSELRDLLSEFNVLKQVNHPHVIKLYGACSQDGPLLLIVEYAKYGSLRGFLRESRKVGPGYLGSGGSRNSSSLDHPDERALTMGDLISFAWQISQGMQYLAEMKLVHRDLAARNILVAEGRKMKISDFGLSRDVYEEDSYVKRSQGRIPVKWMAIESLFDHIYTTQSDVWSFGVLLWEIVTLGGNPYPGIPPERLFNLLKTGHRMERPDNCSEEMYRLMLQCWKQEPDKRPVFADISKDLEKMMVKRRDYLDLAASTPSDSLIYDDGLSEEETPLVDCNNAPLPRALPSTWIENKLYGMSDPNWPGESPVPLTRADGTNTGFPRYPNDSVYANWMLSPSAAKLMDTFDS

[18] = molecular target: Serine/threonine-protein kinase haspin (Homo sapiens) (UniProt Q8TF76); experiment: Inhibition of HASPIN (unknown origin) at 1 uM by mobility shift microfluidics platform based assay relative to control
[19] = molecular target: Non-receptor tyrosine-protein kinase TNK1 (Homo sapiens) (UniProt Q13470); experiment: Inhibition of TNK1 (unknown origin) at 1 uM by mobility shift microfluidics platform based assay relative to control
[20] = molecular target: Tyrosine-protein kinase Fer (Homo sapiens) (UniProt P16591); experiment: Inhibition of FER (unknown origin) at 1 uM by mobility shift microfluidics platform based assay relative to control
[21] = molecular target: Serine/threonine-protein kinase 38-like (Homo sapiens) (UniProt Q9Y2H1); experiment: Inhibition of NDR2 (unknown origin) at 1 uM by mobility shift microfluidics platform based assay relative to control
[22] = molecular target: Receptor-interacting serine/threonine-protein kinase 2 (Homo sapiens) (UniProt O43353); experiment: Inhibition of RIPK2 (unknown origin) at 1 uM by mobility shift microfluidics platform based assay relative to control
Chain of Receptor-interacting serine/threonine-protein kinase 2 (Homo sapiens) (O43353 whole entry): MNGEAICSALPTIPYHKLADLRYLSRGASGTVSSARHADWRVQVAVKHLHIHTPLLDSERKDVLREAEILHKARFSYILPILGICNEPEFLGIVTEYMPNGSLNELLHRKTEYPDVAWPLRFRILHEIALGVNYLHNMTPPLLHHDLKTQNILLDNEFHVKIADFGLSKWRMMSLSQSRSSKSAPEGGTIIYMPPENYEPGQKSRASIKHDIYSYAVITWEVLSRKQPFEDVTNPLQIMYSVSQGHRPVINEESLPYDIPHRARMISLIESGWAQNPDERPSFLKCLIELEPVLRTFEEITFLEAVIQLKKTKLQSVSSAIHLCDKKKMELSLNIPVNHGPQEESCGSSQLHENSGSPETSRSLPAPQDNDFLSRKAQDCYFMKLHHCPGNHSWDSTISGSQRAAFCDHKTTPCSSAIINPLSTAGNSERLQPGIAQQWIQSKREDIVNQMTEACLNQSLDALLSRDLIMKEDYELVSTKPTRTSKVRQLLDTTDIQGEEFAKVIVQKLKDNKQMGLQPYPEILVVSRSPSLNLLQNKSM

[23] = molecular target: Interleukin-1 receptor-associated kinase 4 (Homo sapiens) (UniProt Q9NWZ3); experiment: Inhibition of IRAK4 (unknown origin) at 1 uM by mobility shift microfluidics platform based assay relative to control
[24] = molecular target: Serine/threonine-protein kinase pim-2 (Homo sapiens) (UniProt Q9P1W9); experiment: Inhibition of PIM2 (unknown origin) at 1 uM by mobility shift microfluidics platform based assay relative to control
[25] = molecular target: Mitogen-activated protein kinase kinase kinase kinase 4 (Homo sapiens) (UniProt O95819); experiment: Inhibition of MAP4K4 (unknown origin) at 1 uM by mobility shift microfluidics platform based assay relative to control
[26] = molecular target: Ribosomal protein S6 kinase alpha-1 (Homo sapiens) (UniProt Q15418); experiment: Inhibition of RSK1 (unknown origin) at 1 uM by mobility shift microfluidics platform based assay relative to control
Chain of Ribosomal protein S6 kinase alpha-1 (Homo sapiens) (Q15418 whole entry): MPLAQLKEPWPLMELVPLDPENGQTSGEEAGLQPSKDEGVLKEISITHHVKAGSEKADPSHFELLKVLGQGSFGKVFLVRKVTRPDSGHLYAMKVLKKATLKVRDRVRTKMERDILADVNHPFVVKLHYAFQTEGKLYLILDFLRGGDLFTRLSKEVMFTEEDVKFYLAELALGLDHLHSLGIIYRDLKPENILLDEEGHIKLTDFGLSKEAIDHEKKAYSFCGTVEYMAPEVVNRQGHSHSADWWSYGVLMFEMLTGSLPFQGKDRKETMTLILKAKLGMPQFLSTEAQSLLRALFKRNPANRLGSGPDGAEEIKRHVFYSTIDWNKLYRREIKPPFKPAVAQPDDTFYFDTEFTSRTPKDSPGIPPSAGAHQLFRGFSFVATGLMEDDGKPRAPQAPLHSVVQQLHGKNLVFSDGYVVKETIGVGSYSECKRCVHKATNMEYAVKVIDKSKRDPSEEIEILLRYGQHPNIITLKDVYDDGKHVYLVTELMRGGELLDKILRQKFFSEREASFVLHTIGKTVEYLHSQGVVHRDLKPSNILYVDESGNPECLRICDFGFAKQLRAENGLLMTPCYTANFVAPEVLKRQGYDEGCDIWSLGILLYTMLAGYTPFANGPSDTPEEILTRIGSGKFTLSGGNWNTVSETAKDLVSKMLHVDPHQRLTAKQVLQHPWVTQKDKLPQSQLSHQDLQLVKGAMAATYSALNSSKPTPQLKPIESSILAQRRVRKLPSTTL

[27] = molecular target: Ribosomal protein S6 kinase alpha-3 (Homo sapiens) (UniProt P51812); experiment: Inhibition of RSK2 (unknown origin) at 1 uM by mobility shift microfluidics platform based assay relative to control
[28] = molecular target: cAMP-dependent protein kinase catalytic subunit PRKX (Homo sapiens) (UniProt P51817); experiment: Inhibition of PRKX (unknown origin) at 1 uM by mobility shift microfluidics platform based assay relative to control
Chain of cAMP-dependent protein kinase catalytic subunit PRKX (Homo sapiens) (P51817 whole entry): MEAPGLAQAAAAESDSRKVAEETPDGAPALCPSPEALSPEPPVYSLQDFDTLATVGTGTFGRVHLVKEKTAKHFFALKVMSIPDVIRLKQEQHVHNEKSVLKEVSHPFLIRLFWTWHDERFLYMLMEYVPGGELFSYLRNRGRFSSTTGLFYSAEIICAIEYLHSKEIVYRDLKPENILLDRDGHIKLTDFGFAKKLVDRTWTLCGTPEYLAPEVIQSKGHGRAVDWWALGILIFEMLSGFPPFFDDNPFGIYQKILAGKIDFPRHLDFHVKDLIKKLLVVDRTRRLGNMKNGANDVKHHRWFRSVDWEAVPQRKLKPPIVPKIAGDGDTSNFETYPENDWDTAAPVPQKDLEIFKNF

[29] = molecular target: Ribosomal protein S6 kinase alpha-2 (Homo sapiens) (UniProt Q15349); experiment: Inhibition of RSK3 (unknown origin) at 1 uM by mobility shift microfluidics platform based assay relative to control
[30] = molecular target: Ephrin type-A receptor 8 (Homo sapiens) (UniProt P29322); experiment: Inhibition of EPH-A8 (unknown origin) at 1 uM by mobility shift microfluidics platform based assay relative to control
[31] = molecular target: Tyrosine-protein kinase TXK (Homo sapiens) (UniProt P42681); experiment: Inhibition of TXK (unknown origin) at 1 uM by mobility shift microfluidics platform based assay relative to control
[32] = system: Caco-2; experiment: Efflux ratio in human Caco2 cells in absence of P-gp inhibitor by LC-MS/MS analysis; format: ADME, cell-based
Method in brief: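 Caco-2 bidirectional transport, with compound concentrations measured by LC-MS/MS. Efflux ratio was calculated as Papp(B−A)/Papp(A−B).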

For CC(C)n1nc(C#Cc2cccc(NC(=O)c3cccc(C(F)(F)F)c3)c2)c2c(N)ncnc21, the pIC50 [1] was 8.70, the Papp B→A [2] was 1 ×10⁻⁶ cm/s and the inhibition [3] was 26%. The inhibition [4] was 82%, the inhibition [5] was 0% and the inhibition [6] was 40%. For the same molecule, the inhibition [7] was 25%, the inhibition [8] was 8% and the inhibition [9] was -1%. The inhibition [10] was 10%, the inhibition [11] was 89% and the inhibition [12] was 67%. For the same molecule, the inhibition [13] was 12%, the inhibition [14] was 9% and the inhibition [15] was 23%. For the same molecule, the inhibition [16] was 2%, the inhibition [17] was 100% and the inhibition [18] was 5%. The inhibition [19] was 84%, the inhibition [20] was 40% and the inhibition [21] was 1%. For the same molecule, the inhibition [22] was 98%, the inhibition [23] was 2% and the inhibition [24] was -1%. It also gave an inhibition [25] of 69%, an inhibition [26] of 9% and an inhibition [27] of 0%. It also gave an inhibition [28] of 2%, an inhibition [29] of 10% and an inhibition [30] of 100%. For the same molecule, the inhibition [31] was 94% and the Ratio [32] was 1.2.
Molecule CC(C)n1nc(C#Cc2cccc3cc(-c4cccc(C(F)(F)F)c4)ncc23)c2c(N)ncnc21 has a pIC50 [1] of 7.85, a Papp B→A [2] of 2.6 ×10⁻⁶ cm/s and an inhibition [3] of 8%. It also gave an inhibition [4] of 27%, an inhibition [5] of -4% and an inhibition [6] of 2%. For the same molecule, the inhibition [7] was 6%, the inhibition [8] was 3% and the inhibition [9] was 0%. It also gave an inhibition [10] of 4%, an inhibition [11] of 62% and an inhibition [12] of 2%. For the same molecule, the inhibition [13] was 2%, the inhibition [14] was -1% and the inhibition [15] was 10%. It also gave an inhibition [16] of 0%, an inhibition [17] of 98% and an inhibition [18] of 1%. For the same molecule, the inhibition [19] was 19%, the inhibition [20] was 12% and the inhibition [21] was -1%. It also gave an inhibition [22] of 82%, an inhibition [23] of 3% and an inhibition [24] of 0%. For the same molecule, the inhibition [25] was 3%, the inhibition [26] was 1% and the inhibition [27] was 0%. For the same molecule, the inhibition [28] was -4%, the inhibition [29] was 2% and the inhibition [30] was 97%. It also gave an inhibition [31] of 5% and a Ratio [32] of 3.2.
